In series [1] the test system is A10. The series can be described thus: Antimicrofilament activity in rat A10 cells assessed as loss of microfilament at 2.5 ug/ml by rhodamine-phalloidin staining. The format is functional, cell-based. The procedure, abridged:
(§1)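 A-10 rat aortic smooth muscle cells treated with compound, then fixed; microfilament network scored as loss, additional loss, total loss, or cell loss, at the concentration given in each line.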

For the next series, the system named is L1210. Kind of series: Cytotoxicity against mouse L1210 cells assessed as zone units at 15 ug/disk by disk diffusion soft agar assay. The format is functional. In outline: (§2)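 Disk diffusion soft agar colony formation assay at 15 μg/disk; cytotoxicity read as zone units. Cells: L1210 murine leukemia, C38 murine colon, CFU-GM normal bone marrow. Samples called solid tumor selective when the solid tumor zone exceeds the normal-cell or leukemia zone by more than 250 units.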
For orientation: In agar diffusion tests the substance spreads into inoculated agar from a disc or well.

Series [2] is described as follows: Cytotoxicity against mouse CFU-GM cells assessed as zone units at 15 ug/disk by disk diffusion soft agar assay. It counts as cell-based. In outline: as §2
Series [3] relates to A10. Kind of series: Antimicrofilament activity in rat A10 cells assessed as total loss of microfilament at 5 ug/ml by rhodamine-phalloidin staining. It counts as functional, cell-based. In outline:
as §1

The subject of series [4] is A10. The series can be described thus: Antimicrofilament activity in rat A10 cells assessed as loss of microfilament at 1 ug/ml by rhodamine-phalloidin staining. The format is functional, cell-based. The procedure, abridged:
as §1

The subject of the next series is MC-38. Kind of series: Cytotoxicity against mouse C38 cells assessed as zone units at 15 ug/disk by disk diffusion soft agar assay. The format is functional. The procedure, abridged: as §2
For series [5], the system named is A10. The series can be described thus: Antimicrofilament activity in rat A10 cells assessed as cell loss at 10 ug/ml by rhodamine-phalloidin staining. The format is functional, cell-based. In outline: as §1
The test system of series [6] is A10. The series can be described thus: Antimicrofilament activity in rat A10 cells assessed as loss of microfilament at 15 ug/ml by rhodamine-phalloidin staining. The format is functional, cell-based. In outline: as §1
In series [7] the test system is A10. The series can be described thus: Antimicrofilament activity in rat A10 cells assessed as cell loss at 15 ug/ml by rhodamine-phalloidin staining. The format is functional, cell-based. The procedure, abridged:
as §1

Series [8] has as its system A10. Kind of series: Antimicrofilament activity in rat A10 cells assessed as total loss of microfilament at 25 ug/ml by rhodamine-phalloidin staining. The format is functional, cell-based. The procedure, abridged: as §1
The subject of series [9] is A10. Kind of series: Antimicrofilament activity in rat A10 cells assessed as cell loss at 25 ug/ml by rhodamine-phalloidin staining. It counts as functional, cell-based. The procedure, abridged:
as §1

In series [10] the test system is A10. Kind of series: Antimicrofilament activity in rat A10 cells assessed as loss of microfilament at 10 ug/ml by rhodamine-phalloidin staining. It counts as functional, cell-based. In outline: as §1

Molecules are shown by their SMILES. The source made the active and inactive calls. No cut-off for these calls is given here.

Regarding `CC[C@@H]1C(C)=C[C@@H]2/C=C/C[C@H](C)/C=C(\C)[C@@H](O)[C@@H](O)/C=C/C(=O)[C@]23C(=O)N[C@@H]([C@H](C)c2c[nH]c4ccccc24)[C@H]13`, the result with A10 [1], with A10 [3] and in the series on A10 [4] was Active. The Activity is 500 Zone units in the series on L1210, 500 Zone units in [2] and 400 Zone units in the series on MC-38.

With `CC[C@@H]1C(C)=C[C@@H]2/C=C/C[C@H](C)/C=C(\C)CC/C=C/C(=O)[C@]23C(=O)N[C@@H]([C@H](C)c2c[nH]c4ccccc24)[C@H]13`, the outcome in the series on A10 [5], with A10 [6], with A10 [7], in the series on A10 [8], with A10 [9] and with A10 [10] was Active. Further, the Activity with MC-38 is on record as 150 Zone units.

Consider `CC[C@@H]1C(C)=C[C@@H]2/C=C/C[C@H](C)/C=C(\C)[C@@H](O)C(=O)/C=C/C(=O)[C@]23C(=O)N[C@@H]([C@H](C)c2c[nH]c4ccccc24)[C@H]13`, for which the Activity worked out at 250 Zone units in the series with L1210, 250 Zone units in [2] and 350 Zone units in the series on MC-38.
